ChEMBL document CHEMBL1629500, “Synthesis and anticonvulsant activity of N-3-arylamide substituted 5,5-cyclopropanespirohydantoin derivatives” (Eur J Med Chem, 2010)
Calls of active or inactive are those of the source.

Columns and labels:
[1] = tested on: Mus musculus; assay: Anticonvulsant activity in ip dosed mouse assessed as inhibition of maximum electric shock-induced hind limb tonic extension after 4 hrs; assay type: functional; conditions: Hindlimb; for minimal effective dose: read-out: MED
In short: (§1)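 Male Kunming mice received the compound ip as a suspension in 0.5% methylcellulose at 30, 100 and 300 mg/kg, one to four mice per dose. At 0.5 h and 4.0 h, a 60-Hz, 50-mA current was given through corneal electrodes for 0.25 s. Absence of hindlimb tonic extension counted as protection. The minimal dose protecting half or more of the mice was recorded.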

[2] = tested on: Mus musculus; assay: Anticonvulsant activity in ip dosed mouse assessed as inhibition of PTZ-induced clonic seizure after 0.5 hrs; assay type: functional; conditions: for minimal effective dose: read-out: MED
In short: (§2)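 Male Kunming mice were dosed ip with the compound suspended in 0.5% methylcellulose at 30, 100 and 300 mg/kg, one to four mice per dose. Pentylenetetrazole in 0.9% saline was given subcutaneously at 0.5 h and 4.0 h. Protection meant no threshold seizure, i.e. no single clonic spasm episode lasting at least 5 s. The minimal dose active in half or more of the mice was recorded.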

[3] = tested on: Mus musculus; assay: Neurotoxicity against ip dosed mouse by rotarod test after 0.5 hrs; assay type: toxicity, organism-based; conditions: in vivo
In short: (§3)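 Mice were trained on a 1-in. knurled rod turning at 6 rpm, then given 30, 100 or 300 mg/kg ip as a suspension in 0.5% methylcellulose. They were tested at 0.5 h and 4.0 h. Neurotoxicity meant failure to keep balance on the rod for at least 1 min in each of four trials. The minimal dose affecting half or more of the mice was recorded.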

[4] = tested on: Mus musculus; assay: Anticonvulsant activity in ip dosed mouse assessed as inhibition of PTZ-induced clonic seizure after 4 hrs; assay type: functional; conditions: for minimal effective dose: read-out: MED; in short: as §2
[5] = tested on: Mus musculus; assay: Neurotoxicity against ip dosed mouse by rotarod test after 4 hrs; assay type: toxicity, organism-based; conditions: in vivo; in short: as §3
[6] = tested on: Mus musculus; assay: Anticonvulsant activity in ip dosed mouse assessed as inhibition of maximum electric shock-induced hind limb tonic extension after 0.5 hrs; assay type: functional; conditions: Hindlimb; for minimal effective dose: read-out: MED; in short: as §1
[7] = tested on: Mus musculus; assay: Anticonvulsant activity in ip dosed mouse assessed as inhibition of maximum electric shock-induced hind limb tonic extension; assay type: functional; conditions: Hindlimb
[8] = species: Mus musculus; assay: Protective index, ratio of TD50 for mouse to ED50 for inhibition of maximal electroshock-induced seizure in mouse; assay type: functional
[9] = tested on: Mus musculus; assay: Anticonvulsant activity in ip dosed mouse assessed as inhibition of PTZ-induced clonic seizure; assay type: functional
In short: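 Male Kunming mice (20 ± 2.0 g) were used. Test drug was given ip to groups of 10 mice over a range of doses until at least three points fell between 10% and 90% seizure protection or minimal neurotoxicity. […] Neurotoxicity was scored on the rotorod 30 min after dosing. PI = TD50/ED50.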

[10] = Toxicity against ip dosed mouse; assay type: organism-based; conditions: in vivo
[11] = tested on: Mus musculus; assay: Protective index, ratio of TD50 for mouse to ED50 for inhibition of subcutaneous pentylenetetrazole-induced seizure in mouse; assay type: functional

Row | SMILES | Activity [1] | minimal effective dose [2] [mg/kg] | MED [3] [mg/kg] | Activity [4] | Activity [5] | minimal effective dose [6] [mg/kg] | minimal effective dose [1] [mg/kg] | Activity [2] | MED [5] [mg/kg] | Activity [6] | Activity [3] | minimal effective dose [4] [mg/kg] | ED50 [7] [mg/kg] | Ratio [8] | ED50 [9] [mg/kg] | TD50 [10] [mg/kg] | Ratio [11]
1 | CC1(C)CC12NC(=O)N(NC(=O)c1ccccc1)C2=O (stereo not drawn) | inactive | 300 | 300 | inactive | Not Active | 300 |  |  |  |  |  |  |  |  |  |  | 
2 | CC1(C)CC12NC(=O)N(NC(=O)c1ccco1)C2=O (stereo not drawn) |  |  | 100 | inactive |  |  | 300 | inactive | 300 | inactive |  |  |  |  |  |  | 
3 | Cc1ccc(C(=O)NN2C(=O)NC3(CC3(C)C)C2=O)cc1 (stereo not drawn) | inactive |  |  |  |  | 100 |  | inactive | 300 |  | Not Active | 300 |  |  |  |  | 
4 | COc1ccc(C(=O)NN2C(=O)NC3(CC3(C)C)C2=O)cc1 (stereo not drawn) | inactive |  |  | inactive |  | 100 |  | inactive | 300 |  | Not Active |  |  |  |  |  | 
5 | CC1(C)CC12NC(=O)N(N1C(=O)c3ccccc3C1=O)C2=O (stereo not drawn) |  | 300 |  |  | Not Active | 30 | 100 |  |  |  | Not Active | 300 | 13.7 | 17.8 | 137 | 387 | 2.8
6 | CC1(C)CC12NC(=O)N(NC(=O)c1ccc(F)cc1)C2=O (stereo not drawn) |  | 300 |  | inactive |  | 100 | 300 |  | 300 |  | Not Active |  |  |  |  |  | 
7 | CC(C)(C)c1ccc(C(=O)NN2C(=O)NC3(CC3(C)C)C2=O)cc1 (stereo not drawn) |  | 100 |  | inactive | Not Active | 30 | 100 |  |  |  | Not Active |  | 25.3 | 15.5 | 208 | 382 | 1.8
8 | CCC1(c2ccccc2)C(=O)NC(=O)NC1=O [PHENOBARBITAL] |  |  |  |  |  |  |  |  |  |  |  |  | 21.8 |  | 13.2 |  | 
9 | CC1(C)CC12NC(=O)N(NC(=O)c1ccc(Br)cc1)C2=O (stereo not drawn) |  |  | 300 |  |  | 300 | 300 | inactive | 300 |  |  | 300 |  |  |  |  | 
10 | CC1(C)CC12NC(=O)N(NC(=O)c1ccc([N+](=O)[O-])cc1)C2=O (stereo not drawn) |  | 300 |  | inactive | Not Active | 300 | 300 |  |  |  | Not Active |  |  |  |  |  | 
11 | CC1(C)CC12NC(=O)N(NC(=O)c1ccccc1Cl)C2=O (stereo not drawn) | inactive | 300 |  | inactive |  | 300 |  |  | 300 |  | Not Active |  |  |  |  |  | 
12 | CC1(C)CC12NC(=O)N(NC(=O)c1ccc(Cl)cc1)C2=O (stereo not drawn) |  | 300 |  | inactive | Not Active | 100 | 300 |  |  |  | Not Active |  |  |  |  |  | 
13 | CC1(C)CC12NC(=O)N(NC(=O)c1cccnc1)C2=O (stereo not drawn) |  |  | 100 | inactive |  |  | 300 | inactive | 300 | inactive |  |  |  |  |  |  | 
14 | CCCC(CCC)C(=O)[O-].[Na+] [VALPROATE SODIUM] |  |  |  |  |  |  |  |  |  |  |  |  |  |  | 149 |  | 
15 | NC(=O)N1c2ccccc2C=Cc2ccccc21 [CARBAMAZEPINE] |  |  |  |  |  |  |  |  |  |  |  |  | 8.8 |  | > 100 |  | 
16 | CN(C)c1ccc(C(=O)NN2C(=O)NC3(CC3(C)C)C2=O)cc1 (stereo not drawn) |  | 100 |  | inactive | Not Active | 300 | 300 |  |  |  | Not Active |  |  |  |  |  | 
17 | O=C1NC(=O)C(c2ccccc2)(c2ccccc2)N1 [PHENYTOIN] |  |  | 100 | inactive |  | 30 | 30 | inactive | 100 |  |  |  |  |  | > 300 |  | 
18 | CC1(C)CC12NC(=O)N(NC(=O)c1ccc(C(F)(F)F)cc1)C2=O (stereo not drawn) |  | 300 |  |  | Not Active | 30 | 30 |  |  |  | Not Active | 300 | 9.2 | 45.8 | 62.1 | 422 | 6.7
19 | COc1cc(C(=O)NN2C(=O)NC3(CC3(C)C)C2=O)cc(OC)c1OC (stereo not drawn) | inactive |  | 100 | inactive |  | 300 |  | inactive | 300 |  |  |  |  |  |  |  | 
20 | CCC1(C)CC(=O)NC1=O (stereo not drawn) [ETHOSUXIMIDE] | inactive | 100 |  |  | Not Active |  |  |  |  | inactive | Not Active | 300 |  |  |  |  | 
21 | COc1ccc(C(=O)NN2C(=O)NC3(CC3(C)C)C2=O)cc1OC (stereo not drawn) |  |  |  |  |  | 300 | 300 | inactive | 300 |  | Not Active | 300 |  |  |  |  | 
22 | Cc1cccc(C(=O)NN2C(=O)NC3(CC3(C)C)C2=O)c1 (stereo not drawn) | inactive |  |  | inactive | Not Active | 100 |  | inactive |  |  | Not Active |  |  |  |  |  | 
23 | CC1(C)CC12NC(=O)N(NC(=O)c1ccccc1F)C2=O (stereo not drawn) | inactive |  |  | inactive |  | 100 |  | inactive | 300 |  | Not Active |  |  |  |  |  | 
24 | CC1(C)CC12NC(=O)N(NC(=O)c1cccs1)C2=O (stereo not drawn) |  |  | 100 | inactive |  |  | 300 | inactive | 300 | inactive |  |  |  |  |  |  | 
25 | CC1(C)CC12NC(=O)N(NC(=O)c1ccncc1)C2=O (stereo not drawn) |  |  | 100 | inactive |  |  | 300 | inactive | 300 | inactive |  |  |  |  |  |  | 
